Results from ChEMBL document CHEMBL4431364, “Discovery and synthetic optimization of a novel scaffold for hydrophobic tunnel-targeted autotaxin inhibition” (Bioorg Med Chem, 2016).
Activity calls are given as the source filed them. No cut-off for these calls is given here.

Legend:
[1] = biological target: Lysophosphatidic acid receptor 1 (Homo sapiens) (UniProt Q92633); experiment: Agonist activity at LPA receptor 1 (unknown origin) assessed as calcium mobilization after 30 mins by fluorescence analysis; format: functional
Chain of Lysophosphatidic acid receptor 1 (Homo sapiens) (Q92633 whole entry): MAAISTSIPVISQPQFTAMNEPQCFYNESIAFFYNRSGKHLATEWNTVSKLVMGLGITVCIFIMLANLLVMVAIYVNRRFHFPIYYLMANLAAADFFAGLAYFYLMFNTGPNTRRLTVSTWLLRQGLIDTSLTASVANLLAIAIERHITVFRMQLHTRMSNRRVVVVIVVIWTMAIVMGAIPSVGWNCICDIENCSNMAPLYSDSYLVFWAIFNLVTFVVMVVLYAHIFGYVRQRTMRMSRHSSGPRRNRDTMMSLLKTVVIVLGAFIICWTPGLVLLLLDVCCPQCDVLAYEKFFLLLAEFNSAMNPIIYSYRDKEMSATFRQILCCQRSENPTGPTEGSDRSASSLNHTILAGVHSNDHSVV

Autotaxin [2] = biological target: T1, Autotaxin (Homo sapiens, UniProt Q13822); experiment: Potency index, ratio of IC50 for GRI392104 to IC50 for test compound for inhibition of C-terminal FLAG tagged human recombinant ATX expressed in insect sf9 cells using FS-3 as substrate measured every 2 mins for 60 mins by FRET assay
[3] = biological target: T2, Lysophosphatidic acid receptor 3 (Homo sapiens) (UniProt Q9UBY5); experiment: Agonist activity at LPA receptor 3 (unknown origin) assessed as calcium mobilization after 30 mins by fluorescence analysis; format: functional
T2 sequence (whole entry): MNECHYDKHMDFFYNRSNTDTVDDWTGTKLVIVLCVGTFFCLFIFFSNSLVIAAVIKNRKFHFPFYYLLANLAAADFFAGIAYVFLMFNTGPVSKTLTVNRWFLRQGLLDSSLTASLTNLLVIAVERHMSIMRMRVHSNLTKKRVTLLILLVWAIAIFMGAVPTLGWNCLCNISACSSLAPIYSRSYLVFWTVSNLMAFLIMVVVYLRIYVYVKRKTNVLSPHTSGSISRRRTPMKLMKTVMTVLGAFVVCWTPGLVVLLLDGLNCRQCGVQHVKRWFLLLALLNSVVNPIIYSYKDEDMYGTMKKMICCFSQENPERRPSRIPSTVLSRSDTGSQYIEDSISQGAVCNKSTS

[4] = biological target: Lysophosphatidic acid receptor 1 (Homo sapiens) (UniProt Q92633); experiment: Antagonist activity at LPA receptor 1 (unknown origin) assessed as inhibition of LPA induced calcium mobilization at 0.01 to 10 uM after 30 mins by fluorescence analysis; format: functional
Autotaxin [5] = biological target: T1, Autotaxin; experiment: Inhibition of C-terminal FLAG tagged human recombinant ATX expressed in insect sf9 cells using pNP-TMP as substrate measured every 2 mins for 60 mins by absorbance
How it was run: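 Dose response 0.03 to 30 μM compound against 10 nM human FLAG-fusion ATX with 1 mM pNP-TMP in pH 8.0 Tris/BSA buffer. A405 every 2 min for 60 min at 37 °C, normalized to no-enzyme and uninhibited controls. IC50 by non-linear regression. Triplicate.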

[6] = biological target: Lysophosphatidic acid receptor 2 (Mus musculus) (UniProt Q9JL06); experiment: Potentiation of LPA induced activity at LPA receptor 2 in double knockout MEF assessed as calcium mobilization at 0.01 to 10 uM after 30 mins in presence of BSA by Fura-2AM based fluorescence analysis; format: functional, cell-based
Chain of Lysophosphatidic acid receptor 2 (Mus musculus) (Q9JL06 whole entry): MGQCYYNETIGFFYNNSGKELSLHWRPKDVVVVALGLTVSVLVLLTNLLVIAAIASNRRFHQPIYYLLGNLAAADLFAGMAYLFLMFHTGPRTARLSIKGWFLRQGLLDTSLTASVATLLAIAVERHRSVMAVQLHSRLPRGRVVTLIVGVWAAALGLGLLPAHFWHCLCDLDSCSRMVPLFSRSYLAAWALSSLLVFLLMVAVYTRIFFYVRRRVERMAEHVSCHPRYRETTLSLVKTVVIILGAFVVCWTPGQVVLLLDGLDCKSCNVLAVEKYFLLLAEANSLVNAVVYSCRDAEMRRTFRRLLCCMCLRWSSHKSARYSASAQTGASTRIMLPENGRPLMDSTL

[7] = biological target: T2, Lysophosphatidic acid receptor 3 (Homo sapiens); experiment: Antagonist activity at LPA receptor 3 (unknown origin) assessed as inhibition of LPA induced calcium mobilization at 0.01 to 10 uM after 30 mins by fluorescence analysis; format: functional
[8] = biological target: Lysophosphatidic acid receptor 5 (Homo sapiens) (UniProt Q9H1C0); experiment: Antagonist activity at LPA receptor 5 (unknown origin) assessed as inhibition of LPA induced calcium mobilization at 0.01 to 10 uM after 30 mins by fluorescence analysis; format: functional
Chain of Lysophosphatidic acid receptor 5 (Homo sapiens) (Q9H1C0 whole entry): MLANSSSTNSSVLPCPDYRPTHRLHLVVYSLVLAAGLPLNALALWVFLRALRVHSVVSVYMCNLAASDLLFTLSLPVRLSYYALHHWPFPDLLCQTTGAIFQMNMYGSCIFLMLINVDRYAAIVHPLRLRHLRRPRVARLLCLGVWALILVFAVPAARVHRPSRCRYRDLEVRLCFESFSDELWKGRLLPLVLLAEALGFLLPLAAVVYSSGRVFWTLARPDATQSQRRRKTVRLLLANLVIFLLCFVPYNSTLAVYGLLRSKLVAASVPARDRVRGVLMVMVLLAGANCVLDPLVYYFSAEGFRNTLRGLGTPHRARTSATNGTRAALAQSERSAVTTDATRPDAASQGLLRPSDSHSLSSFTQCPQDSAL

[9] = biological target: Lysophosphatidic acid receptor 2 (Mus musculus) (UniProt Q9JL06); experiment: Antagonist activity at LPA receptor 2 in double knockout MEF assessed as inhibition of LPA induced calcium mobilization at 0.01 to 10 uM after 30 mins by fluorescence analysis; format: functional, cell-based
[10] = biological target: Lysophosphatidic acid receptor 4 (Homo sapiens) (UniProt Q99677); experiment: Agonist activity at LPA receptor 4 (unknown origin) assessed as calcium mobilization after 30 mins by fluorescence analysis; format: functional
Chain of Lysophosphatidic acid receptor 4 (Homo sapiens) (Q99677 whole entry): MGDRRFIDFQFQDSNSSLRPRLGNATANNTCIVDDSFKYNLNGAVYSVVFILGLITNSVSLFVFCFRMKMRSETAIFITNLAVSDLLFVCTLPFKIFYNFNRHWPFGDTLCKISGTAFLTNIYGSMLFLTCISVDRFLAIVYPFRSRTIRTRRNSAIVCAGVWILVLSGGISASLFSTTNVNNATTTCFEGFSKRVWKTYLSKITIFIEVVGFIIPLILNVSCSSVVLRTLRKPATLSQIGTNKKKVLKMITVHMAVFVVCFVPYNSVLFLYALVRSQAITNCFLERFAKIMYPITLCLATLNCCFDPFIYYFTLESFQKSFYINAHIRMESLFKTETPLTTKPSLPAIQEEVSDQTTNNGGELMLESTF

[11] = biological target: T3, Glycerophosphocholine cholinephosphodiesterase ENPP6 (Homo sapiens) (UniProt Q6UWR7); experiment: Inhibition of C-terminal FLAG tagged human recombinant NPP6 expressed in insect sf9 cells assessed as remaining enzyme activity response at 10 uM using pNPPC as substrate measured every 2 mins for 1 hr by […]
T3 sequence (whole entry): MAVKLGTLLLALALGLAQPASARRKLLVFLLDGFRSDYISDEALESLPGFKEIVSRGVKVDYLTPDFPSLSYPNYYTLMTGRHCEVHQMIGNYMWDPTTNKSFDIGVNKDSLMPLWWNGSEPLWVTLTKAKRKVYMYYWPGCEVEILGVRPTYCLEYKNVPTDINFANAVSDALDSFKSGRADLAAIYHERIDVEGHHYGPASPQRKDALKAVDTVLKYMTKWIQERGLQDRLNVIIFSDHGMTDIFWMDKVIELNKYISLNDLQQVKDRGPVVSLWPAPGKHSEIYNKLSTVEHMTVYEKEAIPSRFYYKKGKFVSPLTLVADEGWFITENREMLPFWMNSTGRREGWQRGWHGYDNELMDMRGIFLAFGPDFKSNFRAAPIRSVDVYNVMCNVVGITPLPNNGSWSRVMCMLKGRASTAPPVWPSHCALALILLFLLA
How it was run: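 Final 10 nM human FLAG-fusion NPP6, 10 μM compound, 10 μM pNPPC in 500 mM NaCl, 100 mM Tris-HCl, 0.05% Triton X-100, pH 9. A405 at 37 °C every 2 min for 1 h. Background absorbance subtracted. Mean percent response relative to enzyme-only control (no-enzyme = 0%). Triplicate.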

[12] = biological target: Lysophosphatidic acid receptor 2 (Mus musculus) (UniProt Q9JL06); experiment: Agonist activity at LPA receptor 2 in double knockout MEF assessed as calcium mobilization after 30 mins by fluorescence analysis; format: functional, cell-based
[13] = biological target: T4, Ectonucleotide pyrophosphatase/phosphodiesterase family member 7 (Homo sapiens) (UniProt Q6UWV6); experiment: Inhibition of C-terminal FLAG tagged human recombinant NPP7 expressed in insect sf9 cells assessed as remaining enzyme activity response at 10 uM using pNPPC as substrate measured every 2 mins for 1 hr by […]
T4 sequence (whole entry): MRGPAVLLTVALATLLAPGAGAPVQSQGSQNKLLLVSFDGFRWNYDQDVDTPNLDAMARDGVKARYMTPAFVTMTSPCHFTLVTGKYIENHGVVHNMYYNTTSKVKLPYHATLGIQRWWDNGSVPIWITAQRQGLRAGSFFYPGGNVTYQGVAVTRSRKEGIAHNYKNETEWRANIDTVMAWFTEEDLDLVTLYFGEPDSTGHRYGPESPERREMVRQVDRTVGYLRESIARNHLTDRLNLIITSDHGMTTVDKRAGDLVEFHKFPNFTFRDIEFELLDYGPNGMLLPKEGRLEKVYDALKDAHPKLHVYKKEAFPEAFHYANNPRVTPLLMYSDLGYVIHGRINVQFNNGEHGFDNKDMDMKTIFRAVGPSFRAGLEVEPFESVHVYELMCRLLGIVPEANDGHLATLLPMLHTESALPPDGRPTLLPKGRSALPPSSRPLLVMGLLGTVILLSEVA
How it was run: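 Human FLAG-fusion NPP7 (10 nM final) with 10 μM compound and 10 μM pNPPC in 50 mM Tris-HCl, 150 mM NaCl, 10 mM taurocholate, pH 8. Absorbance at 405 nm, 37 °C, every 2 min for an hour. Background subtracted. Mean percent of enzyme-only response (no-enzyme = 0%). Triplicate.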

Autotaxin [14] = biological target: T1, Autotaxin; experiment: Inhibition of C-terminal FLAG tagged human recombinant ATX expressed in insect sf9 cells at 10 uM using pNP-TMP as substrate measured every 2 mins for 60 mins by absorbance
[15] = biological target: Lysophosphatidic acid receptor 4 (Homo sapiens) (UniProt Q99677); experiment: Antagonist activity at LPA receptor 4 (unknown origin) assessed as inhibition of LPA induced calcium mobilization at 0.01 to 10 uM after 30 mins by fluorescence analysis; format: functional
Autotaxin [16] = biological target: T1, Autotaxin; experiment: Inhibition of C-terminal FLAG tagged human recombinant ATX expressed in insect sf9 cells using FS-3 as substrate measured every 2 mins for 60 mins by FRET assay
How it was run: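 Dose response over 0.03 to 30 μM compound, 10 nM human FLAG-fusion ATX, 1 μM FS-3 in pH 8.0 Tris/BSA assay buffer. Fluorescence at 485/520 nm every 2 min for 60 min at 37 °C, normalized to no-ATX and no-compound controls. IC50 by non-linear regression. Triplicate.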

[17] = biological target: Lysophosphatidic acid receptor 5 (Homo sapiens) (UniProt Q9H1C0); experiment: Agonist activity at LPA receptor 5 (unknown origin) assessed as calcium mobilization after 30 mins by fluorescence analysis; format: functional
Autotaxin [18] = biological target: T1, Autotaxin; experiment: Inhibition of C-terminal FLAG tagged human recombinant ATX expressed in insect sf9 cells at 10 uM using FS-3 as substrate measured every 2 mins for 60 mins by FRET assay
How it was run: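 10 μM compound with 10 nM human FLAG-fusion ATX in pH 8.0 Tris buffer (30 μM BSA, 1 mM CaCl2, 1 mM MgCl2, 5 mM KCl, 140 mM NaCl) and 1 μM FS-3. Fluorescence at ex 485/em 520 nm read every 2 min for 60 min at 37 °C. Normalized to no-ATX (0%) and ATX without compound (100%). Triplicate.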

Activity [1]: inactive | Ratio IC50 (Autotaxin [2]): 6 | Activity [3]: inactive | inhibition [4]: inactive | IC50 (Autotaxin [5]): 8.9 µM | Activity [6]: Active | inhibition [7]: inactive | inhibition [8]: inactive | inhibition [9]: inactive | Activity [10]: inactive | Activity [11]: 89.8% | Activity [12]: inactive | Activity [13]: 102% | inhibition (Autotaxin [14]): 52.1% | inhibition [15]: inactive | IC50 (Autotaxin [16]): 670 nM | Activity [17]: inactive | inhibition (Autotaxin [18]): 84.3%
SMILES: O=C(COc1cc(Cl)cc(Cl)c1)N1CCN(c2cccc([N+](=O)[O-])c2)CC1
